Experimental data gathered from unrelated publications.
Lines come from different studies, so protocols differ.
PIK3CA E545A: Phosphatidylinositol 4,5-bisphosphate 3-kinase catalytic subunit alpha isoform (PIK3CA, Homo sapiens, UniProt P42336, E545A)
PIK3CA I800L: Phosphatidylinositol 4,5-bisphosphate 3-kinase catalytic subunit alpha isoform (PIK3CA, Homo sapiens, UniProt P42336, I800L)
PIK3CA C420R: Phosphatidylinositol 4,5-bisphosphate 3-kinase catalytic subunit alpha isoform (PIK3CA, Homo sapiens, UniProt P42336, C420R)
PIK3CA H1047L: Phosphatidylinositol 4,5-bisphosphate 3-kinase catalytic subunit alpha isoform (PIK3CA, Homo sapiens, UniProt P42336, H1047L)
PIK3CA H1047Y: Phosphatidylinositol 4,5-bisphosphate 3-kinase catalytic subunit alpha isoform (PIK3CA, Homo sapiens, UniProt P42336, H1047Y)
PIK3CA M1043I: Phosphatidylinositol 4,5-bisphosphate 3-kinase catalytic subunit alpha isoform (PIK3CA, Homo sapiens, UniProt P42336, M1043I)
PIK3CA Q546K: Phosphatidylinositol 4,5-bisphosphate 3-kinase catalytic subunit alpha isoform (PIK3CA, Homo sapiens, UniProt P42336, Q546K)
PIK3CA E545K: Phosphatidylinositol 4,5-bisphosphate 3-kinase catalytic subunit alpha isoform (PIK3CA, Homo sapiens, UniProt P42336, E545K)
PIK3CA: Phosphatidylinositol 4,5-bisphosphate 3-kinase catalytic subunit alpha isoform (PIK3CA, Homo sapiens, UniProt P42336)
PIK3CA E542K: Phosphatidylinositol 4,5-bisphosphate 3-kinase catalytic subunit alpha isoform (PIK3CA, Homo sapiens, UniProt P42336, E542K)

Structure (SMILES) | target | effect on | method | tested at | remaining binding
CN(c1nccc(-c2cnn3ncccc23)n1)C1CC1 | PIK3CA E545A | binding |  | 1 µM | 100%
CN1CCN(c2ccc(Nc3nccc(-c4cccc([N+](=O)[O-])c4)n3)cc2C(F)(F)F)CC1 | PIK3CA I800L | binding |  | 10 µM | 18%
O=C1CCc2cc(Nc3cc(OC4CCOCC4)c([N+](=O)[O-])cc3Cl)ccc2N1 | PIK3CA C420R | cell-free assay | competition with immobilised ligand | 1 µM | 97%
C[C@H]1CCN(c2nccc(-c3cnn4ncccc34)n2)C1 | PIK3CA H1047L | binding |  | 1 µM | 69%
O=C(Nc1c[nH]nc1C(=O)NC1CCNCC1)c1cc(F)cc(F)c1 | PIK3CA H1047Y | binding | competition with immobilised ligand | 1 µM | 100%
Cc1c(NC(=O)c2cc(C(N)=O)nc3cc(F)ccc23)c(C(F)(F)F)nn1Cc1ccc(C(C)(C)C)cc1 | PIK3CA C420R | cell-free assay | competition with immobilised ligand | 1 µM | 100%
CN(C)c1ncc(F)c(-c2cnn3ncccc23)n1 | PIK3CA I800L | binding |  | 1 µM | 46%
CS(=O)(=O)N1CCCC(NC(=O)[C@H](CCC2CCCCC2)NC(=O)c2ccc(CNC(=O)c3cnc4ccccn34)cc2)C1 (stereo partly shown) | PIK3CA H1047L | cell-free assay | competition with immobilised ligand | 0.1 µM | 100%
CN(C)c1nccc(-c2cnn3ncccc23)n1 | PIK3CA E545A | binding |  | 1 µM | 100%
O=C(NCCCN1CCOCC1)c1ccc(Nc2ncc(Cl)c(-c3ccc(Cl)s3)n2)cc1 | PIK3CA M1043I | binding | competition with immobilised ligand | 1 µM | 100%
c1cncc(-c2cccc(Nc3nccc(NC4CCCCC4)n3)c2)c1 | PIK3CA H1047Y | binding | competition with immobilised ligand | 10 µM | 89%
CN([C@@H]1CCc2c(CC(=O)O)c3cc(S(C)(=O)=O)ccc3n2C1)S(=O)(=O)c1ccc(F)cc1 | PIK3CA Q546K | cell-free assay | competition with immobilised ligand | 1 µM | 100%
CN(C)c1nccc(-c2cnc3ncccn23)n1 | PIK3CA E545A | binding |  | 1 µM | 90%
O=C(c1ccc(Nc2ncc(Cl)c(-c3ccc(Cl)s3)n2)cc1)N1CCC(N2CCCC2)CC1 | PIK3CA E545K | binding | competition with immobilised ligand | 1 µM | 70%
C=CC(=O)N1CCC(C(=O)NCC(=O)N2CCN(c3nc(-c4cnc(N)nc4C(F)F)nc(N4CCOCC4)n3)CC2)CC1 | PIK3CA E545K | binding | competition with immobilised ligand | 1 µM | 0%
CS(=O)(=O)NCC[C@H](NC(=O)c1cncc2c1cnn2-c1ccc(F)cc1)c1ccnc(S(C)(=O)=O)c1 | PIK3CA | cell-free assay | competition with immobilised ligand | 1 µM | 83%
COc1cnc(Nc2cccc(S(N)(=O)=O)c2)nc1N1CCN(c2ccccc2)CC1 | PIK3CA M1043I | binding | competition with immobilised ligand | 1 µM | 79%
O=C(NCC1CCOCC1)c1n[nH]cc1NC(=O)c1c(F)cccc1F | PIK3CA Q546K | binding | competition with immobilised ligand | 1 µM | 77%
O=C(c1ccc(Nc2nccc(-c3cc4ccccc4s3)n2)cc1)N1CCC(N2CCCC2)CC1 | PIK3CA E545A | binding | competition with immobilised ligand | 1 µM | 100%

Structure (SMILES) | target | effect on | method | tested at | remaining binding
FC(F)(F)Oc1cccc(-c2cnc3ccc(-c4ccncc4)nn23)c1 | PIK3CA | cell-free assay | competition with immobilised ligand | 5 µM | 35%
c1cnn2ncc(-c3ccnc(N4CCC45COC5)n3)c2c1 | PIK3CA Q546K | binding |  | 1 µM | 63%
CCN1CCN(Cc2ccc(C(=O)Nc3ccc(C)c(Oc4ccc5c(c4)CC(=O)N5)c3)cc2C(F)(F)F)CC1 | PIK3CA E542K | binding | competition with immobilised ligand | 1 µM | 100%
CSc1cccnc1N1CCN(Cc2nc3ccccc3[nH]2)CC1 | PIK3CA H1047L | cell-free assay | competition with immobilised ligand | 1 µM | 87%
O=C(NCCCN1CCOCC1)c1ccc(Nc2nccc(-c3cc4ccccc4s3)n2)cc1 | PIK3CA Q546K | binding | competition with immobilised ligand | 1 µM | 81%
N[C@@H]1CCN(c2nccc(-c3cnn4ncccc34)n2)C1 | PIK3CA I800L | binding |  | 1 µM | 71%
Cc1noc([C@H]2C[C@@H](c3ccc(C(F)(F)F)cc3)CN(C(=O)N3CCS(=O)(=O)C3)C2)n1 | PIK3CA M1043I | cell-free assay | competition with immobilised ligand | 1 µM | 100%
Nc1ncc2c(n1)-c1c([nH]c3ccc(C#CC4CC4)cc13)CCCC2 | PIK3CA E542K | binding | competition with immobilised ligand | 1 µM | 91%
F[C@@H]1CCN(c2nccc(-c3cnn4ncccc34)n2)C1 | PIK3CA E545K | binding |  | 1 µM | 100%
Cc1cc(-c2cc(C(F)(F)F)ccc2O[C@H]2C[C@@]2(CNS(=O)(=O)c2ccc([N+](=O)[O-])cc2)c2ccc(F)cc2F)[nH]n1 | PIK3CA M1043I | cell-free assay | competition with immobilised ligand | 0.3 µM | 8.1%
COc1ncc2cc3ccccc3nc2c1C#N | PIK3CA E545A | cell-free assay | competition with immobilised ligand | 5 µM | 99%
C[C@@H](c1ccc(-n2cnc3c(N)ncnc32)cc1)N1CCc2nn(C)c(Cc3ccccc3)c2C1=O | PIK3CA H1047Y | binding | competition with immobilised ligand | 0.1 µM | 78%
CN1CCN(c2ccc(Nc3nccc(-c4ccccc4)n3)cc2C(F)(F)F)CC1 | PIK3CA H1047Y | binding |  | 10 µM | 90%
CNC(=O)[C@@H]1CC[C@@H](n2c(-c3ccc4cnccc4c3)nc3ccc(C(=O)NCc4cccc(C(N)=O)c4)cc32)C1 | PIK3CA | binding | competition with immobilised ligand | 1 µM | 100%
O=C(NCc1ncc(C(F)(F)F)cc1Cl)c1ccc2c(c1)C1(CCS(=O)(=O)CC1)[C@H](C1CC1)N2S(=O)(=O)c1ccc(F)cc1 | PIK3CA H1047L | cell-free assay | competition with immobilised ligand | 1 µM | 77%
O=C(c1ccc(Nc2ncc(Cl)c(-c3cc4ccccc4s3)n2)cc1)N1CCC(N2CCCC2)CC1 | PIK3CA Q546K | binding | competition with immobilised ligand | 1 µM | 90%
CN1CC[C@H](c2c(O)cc(O)c3c(=O)cc(-c4ccccc4Cl)oc23)[C@H](O)C1 | PIK3CA | cell-free assay | competition with immobilised ligand | 10 µM | 97%
COc1cnc(Nc2cccc(S(N)(=O)=O)c2)nc1N1CCN(c2ccccc2)C(=O)C1 | PIK3CA E545A | binding | competition with immobilised ligand | 1 µM | 98%
